Source: ChEMBL document CHEMBL1155564, “New antimicrobial flavanones from Physena madagascariensis” (2000)

Columns and labels:
Type in all cases: functional
Conditions in all cases: read-out: MEC
Klebsiella aerogenes = assay: Antimicrobial activity against Enterobacter aerogenes after 16 hrs by microtiter plate assay
In short: (§1)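 Broth microdilution in YPAD medium (1% yeast extract, 2% peptone, 2% dextrose, 40 μg/mL adenine). Wells were scored visually after 16 h. Clear wells were plated on YPAD agar for 16 h at room temperature; regrowth meant bacteriostatic, none meant bactericidal.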

Enterococcus = assay: Antimicrobial activity against Enterococcus after 16 hrs by microtiter plate assay; in short: as §1
Listeria monocytogenes = assay: Antimicrobial activity against Listeria monocytogenes after 16 hrs by microtiter plate assay; in short: as §1
Escherichia coli = assay: Antimicrobial activity against Escherichia coli after 16 hrs by microtiter plate assay; in short: as §1
Salmonella enterica = assay: Antimicrobial activity against Salmonella enterica after 16 hrs by microtiter plate assay; in short: as §1
Shigella sonnei = assay: Antimicrobial activity against Shigella sonnei after 16 hrs by microtiter plate assay by microtiter plate assay; in short: as §1
[1] = test system: Staphylococcus epidermidis; assay: Antimicrobial activity against Staphylococcus epidermidis after 16 hrs by microtiter plate assay; in short: as §1
Staphylococcus aureus = assay: Antimicrobial activity against Staphylococcus aureus after 16 hrs by microtiter plate assay; in short: as §1

SMILES: C=C(C)CC[C@H](Cc1c(O)cc(O)c2c1O[C@H](c1ccc(O)cc1)CC2=O)C(=C)C [REMANGIFLAVANONE A]
- minimal effective concentration (Klebsiella aerogenes): 125 µg/mL
- minimal effective concentration (Enterococcus): 7.5 µg/mL
- minimal effective concentration (Listeria monocytogenes): 125 µg/mL
- minimal effective concentration (Escherichia coli): 125 µg/mL
- minimal effective concentration (Salmonella enterica): 125 µg/mL
- minimal effective concentration (Shigella sonnei): 125 µg/mL
- minimal effective concentration [1]: 1.8 µg/mL
- minimal effective concentration (Staphylococcus aureus): 3.75 µg/mL

SMILES: C=C(C)CC[C@H](Cc1c(O)cc(O)c2c1O[C@H](c1ccc(O)cc1O)CC2=O)C(=C)C [REMANGIFLAVANONE B]
- minimal effective concentration (Klebsiella aerogenes): 125 µg/mL
- minimal effective concentration (Enterococcus): 7.5 µg/mL
- minimal effective concentration (Listeria monocytogenes): 1.8 µg/mL
- minimal effective concentration (Escherichia coli): 125 µg/mL
- minimal effective concentration (Salmonella enterica): 125 µg/mL
- minimal effective concentration (Shigella sonnei): 125 µg/mL
- minimal effective concentration [1]: 1.8 µg/mL
- minimal effective concentration (Staphylococcus aureus): 1.8 µg/mL
